Assay results: ChEMBL document CHEMBL4513216, “Probing the Open Global Health Chemical Diversity Library for Multistage-Active Starting Points for Next-Generation Antimalarials” (ACS Infect Dis, 2020)

Test: Toxicity liver stage against HepG2, at 10uM
Type: cell-based
Parameters: test concentration 10 uM, cell line HepG2-A16-CD81EGFP
Conditions: human, HepG2-A16-CD81EGFP cells; read-out: INHIBITION
How it was run: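 Uninfected HepG2-A16-CD81EGFP cells, 3 × 10^3 per well, 1536-well, plated on prespotted compound at 10 μM final, parasite-free screening media added to match infected plates; puromycin 10 μM positive, DMSO 0.5% negative; run in parallel with 48 h PbLuc assay at 37 °C, 5% CO2; viability by CellTiter-Glo luminescence, normalized to controls.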

| SMILES | cytotoxicity at 10 µM |
| --- | --- |
| COC(=O)c1cccc(S(=O)(=O)NC(=O)COC2CCCC2)c1 | -1.03% |
| CCn1ccnc1CN1CCN(Cc2ccc(C)o2)[C@@H]2CS(=O)(=O)C[C@@H]21 | -11.2% |
| O=C(NCc1ccc2nonc2c1)C1CCN(C(=O)C2CCC2)CC1 | -8.61% |
| O=C(Nc1ccc(-c2ccco2)cc1)C1CCCN(Cc2ccon2)C1 (stereo unspecified) | 1.17% |
| NC(=O)NC(=O)CCN1CCCC1c1nc(C2CCCCC2)co1 (stereo unspecified) | 5.33% |
| O=C(c1ccc(-n2ccnc2)nc1)N1CCN2CCCCC2C1 (stereo unspecified) | -5.95% |
| CCc1cc(C(=O)NCC2CCN(Cc3ccncc3)CC2)on1 | 10.4% |
| CN(C)C(=O)c1ccccc1NCCCOc1cccc(C#N)c1 | 4.52% |
| Cn1cnc(S(=O)(=O)Nc2cc(C(N)=O)ccc2Cl)c1 | 3.86% |
| COCCc1noc(CN2CCCC2c2noc(C3CC3)n2)n1 (stereo unspecified) | 1.33% |
| Cc1ccc2c(ccn2CC(=O)NC[C@@H]2CCCN3CCCC[C@H]23)c1 | 0.097% |
| Cn1ccnc1-c1nccn1C[C@@H]1CCCN2CCCC[C@H]12 | 2.68% |
| O=C(c1ccncc1)N1CCN(c2ccc(F)cc2Cl)CC1 | -140% |
| CCOC(=O)C1CCN(C(=O)CN2CCCC2c2cc(C)no2)CC1 (stereo unspecified) | 8.32% |
| O=C(NCCNc1ccccn1)NC1CCCC1 | -5.81% |
| O=C(NCCCNC(=O)c1cccc(O)c1)Nc1ccc(F)cc1F | -11% |
| NC(=O)C1CCN(C(=O)c2ccc(Cn3cc(Br)cn3)cc2)CC1 | -6.24% |
| Cc1n[nH]c(C2CN(C(=O)CCc3cscn3)CCO2)n1 (stereo unspecified) | -4.34% |
| CN(CCc1ccncc1)Cc1c(C2CCCC2)[nH]c2ncccc12 | 1.46% |
| CCC1c2ccccc2CCN1C(=O)c1ccnc(C(=O)OC)c1 (stereo unspecified) | -2.72% |
| O=C(Cn1cc(I)cn1)N1CCCC1 | -0.653% |

| SMILES | cytotoxicity at 10 µM |
| --- | --- |
| CCOc1ccc(Cl)c(C(=O)N2CCN(CCO)CC2)n1 | -5.15% |
| CS(=O)(=O)N1CCN(C(=O)c2cncs2)CC(C(N)=O)C1 (stereo unspecified) | 2.9% |
| COC(=O)CN1CCC(C(=O)c2cc(F)ccc2F)CC1 | -6.52% |
| COCC1Cn2nnc(-c3cnn(C)c3)c2CN1Cc1ccoc1 (stereo unspecified) | 6.44% |
| Cc1csc(CN2CCC[C@]3(C[C@@H](Oc4ccccn4)CO3)C2)n1 | -141% |
| CCc1ccc(CN2CCC3(CC2)CN(c2cnn(C)c2)C(=O)CO3)o1 | 0.777% |
| CN(Cc1ccc(F)cc1)C(=O)CN1CCOC(Cn2cccn2)C1 (stereo unspecified) | 2.2% |
| CC(=O)Nc1ccc(C(=O)N(C)Cc2ccc(F)cc2F)s1 | 6.43% |
| Cc1cc(CNC(=O)c2cn(CCC3CCCCN3)nn2)on1 (stereo unspecified) | -7.19% |
| O=c1cc(N2CCCCC2)cnn1CC(O)C(F)(F)F (stereo unspecified) | 12.3% |
| COc1cccc(N2CCN(Cc3ccc4ccn(C)c4c3)CC2=O)c1 | 17.3% |
| O=C(O)CCc1cccc(C2CCCN2Cc2ccc(F)c(F)c2)n1 (stereo unspecified) | -5.25% |
| CCS(=O)(=O)CC(=O)N1CCCC1c1noc(C2CC2)n1 (stereo unspecified) | -12.9% |
| Cc1ccsc1C(=O)N1CC2CC1(C(=O)NCC1CC1)C2 | -4.78% |
| O=C(c1cccnc1)N1CCCC(c2ccnc3nccn23)C1 (stereo unspecified) | 6.2% |
| c1cc(COC[C@@H]2CCC[C@@]23CNCCO3)ccn1 | 1.26% |
| CC1CCN(S(=O)(=O)NCc2ccccc2Cn2cncn2)CC1 | -2.72% |
| CCn1c(CN(C)C)nnc1C1CCN(c2ccnc(C)c2)CC1 | 14.9% |
| COCCN1C(=O)[C@@H]2CC[C@H]1CN(C(=O)COc1ccc(F)c(Cl)c1)C2 | -0.447% |
| CN(C)CCN1C(=O)C2(CCN(CC3CC3)CC2)c2ccccc21 | -120% |
| Cn1nnc2c1C(COCc1ccccn1)CN(C(=O)c1ccsc1)C2 (stereo unspecified) | 13.6% |

| SMILES | cytotoxicity at 10 µM |
| --- | --- |
| COc1cc(C(=O)N(C)C)ccc1NC(=O)c1ccsc1 | -2.53% |
| COCCN1C(=O)c2ccc(C(=O)NCCc3c[nH]cn3)cc2C1=O | -7.13% |
| COC(=O)c1ccc(C(=O)NCC(O)c2cccn2C)cc1 (stereo unspecified) | -3.84% |
| O=C(CCc1cc2n(n1)CCCNC2)NCCCSC1CCCCC1 | -5.52% |
| O=C1N(Cc2ccccn2)C[C@H]2CN(C3CCC3)CCN12 | -4.81% |
| CCn1c(CN(C)C)nnc1C1CCN(Cc2cccc(C#N)c2)CC1 | 6.5% |
| COCCC(=O)N1CCC2(CCCN2Cc2ccccc2)C1 (stereo unspecified) | 10.4% |
| Cc1ccccc1CN1CC[C@@]2(O)CCN(C(=O)C3CCC3)C[C@H]2C1 | 27.9% |
| c1csc(N2CCCN(Cc3noc(C4CC4)n3)CC2)n1 | 3.41% |
| Cc1ccc2nc(C3CCCN3Cc3csc(C)n3)[nH]c2c1 (stereo unspecified) | 1.58% |
| CCCC(=O)N(CC)C(c1cccnc1)c1ccc2c(c1)CCO2 (stereo unspecified) | 0.217% |
| Cc1cc(C(=O)NCC2OCCc3cn(CC4CC4)nc32)c(C)[nH]1 (stereo unspecified) | 3.42% |
| COc1nc2cc(C)ccc2cc1CN(C)Cc1n[nH]c2c1CCCC2 | 4.03% |
| O=C(O)c1cc(-c2cc[nH]n2)cc(S(=O)(=O)N2CCCCCC2)c1 | -4.88% |
| Cc1nnc2n1CCN(C(=O)c1cc(C)n(-c3ccccc3)c1C)C2 | -4.94% |
| CCOc1ccnc(N2CCN(C(=O)CCc3ccsc3)CC2)n1 | 8.15% |
| CC(C)N1CCC(c2ccnc3c(C(=O)N4CCCC4)ncn23)CC1 | -5.49% |
| COc1cccc(-c2ncc(CN3CCOCC(O)C3)s2)c1 (stereo unspecified) | -7.19% |
| O=C1CN(c2ccc(CNC(=O)Nc3nccs3)cc2)CCN1 | 1.93% |
| CC(NC(=O)c1cc2n(n1)CCCN(C)C2)c1cn2ncsc2n1 (stereo unspecified) | -6.73% |
| Cn1c2ncccc2c(=O)n1CC(=O)NCCC1=CCCCC1 | 19% |

| SMILES | cytotoxicity at 10 µM |
| --- | --- |
| Cc1cnc(NC(=O)N2CCCC2)s1 | -13.6% |
| CC(=O)c1cc(CN2C[C@@H]3CC[C@H]2CN(S(=O)(=O)N(C)C)C3)cs1 | -8.19% |
| O=C1CC(c2cccnc2)c2c(c(C(=O)O)cn2-c2ccc(Cl)cc2)N1 (stereo unspecified) | -0.462% |
| O=C(O)[C@H]1OCC(=O)N(Cc2cccc(F)c2)[C@@H]1c1ccc(Cl)cc1 | 8.9% |
| CN(C)c1nc(CNC(=O)NC2COc3ccccc32)cs1 (stereo unspecified) | -3.38% |
| CCC(=O)NCc1cc(C2CC2)n(C2CCCC2)n1 | -4.36% |
| CC(NC(=O)NCC(F)(F)F)c1nncn1C (stereo unspecified) | -1.63% |
| COCCN1C(=O)CO[C@H]2CN(CCCc3ccccc3)C[C@H]21 | 52.8% |
| Cc1ccc(S(=O)(=O)NC2CNC(=O)C2)cc1C (stereo unspecified) | -21.1% |
| CCc1cc(N2CCC(F)(F)CC2)n2nc(C)c(C)c2n1 | -6.42% |
| Cc1nc2ccc(S(=O)(=O)Nc3c(C)nn(CC(=O)O)c3C)cc2s1 | -2.83% |
| CC(C(=O)Nc1ccc(Cl)cn1)N1CCc2nn(C)c(=O)cc2C1 (stereo unspecified) | 4.81% |
| CCc1ccc(S(=O)(=O)Nc2ccncc2)s1 | 0.453% |
| CC1CCN(S(=O)(=O)N2CCc3c(c(C(=O)O)nn3CC3CC3)C2)CC1 | -0.65% |
| Cc1nn(C)c2c(=O)n(Cc3ccccc3)nnc12 | 5.53% |
| Cc1ccn2ncc(C(=O)N3CCCC(n4nc(C)nc4C)C3)c2n1 (stereo unspecified) | -13.6% |
| COc1ncc(NS(=O)(=O)c2ccc(F)c(F)c2)c(OC)n1 | -7.76% |
| COc1cc(N2C[C@H]3CCC[C@@H](CN(C)C)[C@H]3C2)ncn1 | -78.3% |
